According to ChEMBL document CHEMBL3804761, “Synthesis of a stable and orally bioavailable englerin analogue” (Bioorg Med Chem Lett, 2016):

Tests used:
Type in all cases: functional
[1] = Growth inhibition of human SF539 cells assessed as cell growth at 10 uM incubated for 48 hrs by sulforhodamine B assay relative to control; conditions: SF-539, 48 h, read-out: Activity
Summary of the method: (§1)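 Single-dose screen in the NCI 60-cell-line panel at one final concentration of 10 µM. Two-day drug exposure with a sulforhodamine B endpoint. Values are growth percent for each cell line.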

[2] = test system: U-251; assay: Growth inhibition of human U251 cells assessed as cell growth at 10 uM incubated for 48 hrs by sulforhodamine B assay relative to control; conditions: U-251, 48 h, read-out: Activity
Summary of the method: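 NCI 60-cell line standard protocol, one-dose screen: single final concentration 10 µM, 2-day drug exposure, sulforhodamine B (SRB) endpoint; read-out is growth percent relative to untreated control.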

[3] = test system: Malme-3M; assay: Growth inhibition of human MALME-3M cells assessed as cell growth at 10 uM incubated for 48 hrs by sulforhodamine B assay relative to control; conditions: read-out: Activity
Summary of the method: (§2)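 Run in the standard NCI 60-cell-line screen. Cells were exposed to drug for two days, and the read-out was sulforhodamine B staining. Compound was tested at a single final concentration of 10 µM in every line, and results are reported as growth percent.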

[4] = test system: M14; assay: Growth inhibition of human M14 cells assessed as cell growth at 10 uM incubated for 48 hrs by sulforhodamine B assay relative to control; conditions: M14, 48 h, read-out: Activity; summary of the method: as §2
[5] = test system: SK-MEL-28; assay: Growth inhibition of human SK-MEL-28 cells assessed as cell growth at 10 uM incubated for 48 hrs by sulforhodamine B assay relative to control; conditions: SK-MEL-28, 48 h, read-out: Activity; summary of the method: as §2
[6] = Growth inhibition of human OVCAR3 cells assessed as cell growth at 10 uM incubated for 48 hrs by sulforhodamine B assay relative to control; conditions: OVCAR-3, 48 h, read-out: Activity; summary of the method: as §2
[7] = Growth inhibition of human OVCAR8 cells assessed as cell growth at 10 uM incubated for 48 hrs by sulforhodamine B assay relative to control; conditions: OVCAR-8, 48 h, read-out: Activity; summary of the method: as §2
[8] = Growth inhibition of human Hs 578T cells assessed as cell growth at 10 uM incubated for 48 hrs by sulforhodamine B assay relative to control; conditions: read-out: Activity
[9] = Growth inhibition of human HOP62 cells incubated for 48 hrs by sulforhodamine B assay; conditions: HOP-62, 48 h; for TGI: read-out: pTGI (converted)
Summary of the method: (§3)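 NCI 60-cell-line panel, standard protocol. Cells exposed to compound for two days, growth read by sulforhodamine B staining. Tested at five 10-fold dilutions, top concentration 100 µM, to give dose-response curves.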

[10] = test system: NCI-H226; assay: Growth inhibition of human NCI-H226 cells incubated for 48 hrs by sulforhodamine B assay; conditions: NCI-H226, 48 h; for TGI: read-out: pTGI (converted); summary of the method: as §3
[11] = test system: NCI-H23; assay: Growth inhibition of human NCI-H23 cells incubated for 48 hrs by sulforhodamine B assay; conditions: NCI-H23, 48 h; for TGI: read-out: pTGI (converted); summary of the method: as §3
[12] = Growth inhibition of human HCC2998 cells incubated for 48 hrs by sulforhodamine B assay; conditions: HCC 2998, 48 h; for TGI: read-out: pTGI (converted); summary of the method: as §3
[13] = Growth inhibition of human HCT116 cells incubated for 48 hrs by sulforhodamine B assay; conditions: HCT-116, 48 h; for TGI: read-out: pTGI (converted); summary of the method: as §3
[14] = Growth inhibition of human SF295 cells incubated for 48 hrs by sulforhodamine B assay; conditions: SF-295, 48 h; for TGI: read-out: pTGI (converted); summary of the method: as §3
[15] = Growth inhibition of human SNB75 cells incubated for 48 hrs by sulforhodamine B assay; conditions: SNB-75, 48 h; for TGI: read-out: pTGI (converted)
Summary of the method: (§4)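 Tested in the standard NCI 60-cell-line protocol with two-day drug exposure and a sulforhodamine B endpoint. Compounds were first screened at a single final concentration of 10 µM, reported as growth percent. They were then run as five 10-fold dilutions starting from a high concentration of 100 µM to give dose-response curves.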

[16] = test system: M14; assay: Growth inhibition of human M14 cells incubated for 48 hrs by sulforhodamine B assay; conditions: M14, 48 h; for TGI: read-out: pTGI (converted); summary of the method: as §3
[17] = test system: MDA-MB-435; assay: Growth inhibition of human MDA-MB-435 cells incubated for 48 hrs by sulforhodamine B assay; conditions: MDA-MB-435, 48 h; for TGI: read-out: pTGI (converted); summary of the method: as §3
[18] = Growth inhibition of human OVCAR5 cells incubated for 48 hrs by sulforhodamine B assay; conditions: OVCAR-5, 48 h; for TGI: read-out: pTGI (converted); summary of the method: as §3
[19] = Growth inhibition of human SKOV3 cells incubated for 48 hrs by sulforhodamine B assay; conditions: SK-OV-3, 48 h; for TGI: read-out: pTGI (converted); summary of the method: as §4
[20] = test system: 786-0; assay: Growth inhibition of human 786-0 cells incubated for 48 hrs by sulforhodamine B assay; conditions: 786-0, 48 h; for TGI: read-out: pTGI (converted); summary of the method: as §3
[21] = test system: A498; assay: Growth inhibition of human A498 cells incubated for 48 hrs by sulforhodamine B assay; conditions: A498, 48 h; for TGI: read-out: pTGI (converted)
[22] = Growth inhibition of human Hs 578T cells incubated for 48 hrs by sulforhodamine B assay; conditions: for CC50: read-out: pLC50 (the source's name) (converted); for TGI: read-out: pTGI (converted)
[23] = test system: NCI-H226; assay: Growth inhibition of human NCI-H226 cells assessed as cell growth at 10 uM incubated for 48 hrs by sulforhodamine B assay relative to control; conditions: NCI-H226, 48 h, read-out: Activity; summary of the method: as §2
[24] = test system: NCI-H460; assay: Growth inhibition of human NCI-H460 cells assessed as cell growth at 10 uM incubated for 48 hrs by sulforhodamine B assay relative to control; conditions: NCI-H460, 48 h, read-out: Activity; summary of the method: as §2
[25] = Growth inhibition of human COLO205 cells assessed as cell growth at 10 uM incubated for 48 hrs by sulforhodamine B assay relative to control; conditions: COLO 205, 48 h, read-out: Activity; summary of the method: as §2
[26] = Growth inhibition of human HCC2998 cells assessed as cell growth at 10 uM incubated for 48 hrs by sulforhodamine B assay relative to control; conditions: HCC 2998, 48 h, read-out: Activity; summary of the method: as §1
[27] = Growth inhibition of human HCT15 cells assessed as cell growth at 10 uM incubated for 48 hrs by sulforhodamine B assay relative to control; conditions: HCT-15, 48 h, read-out: Activity; summary of the method: as §2
[28] = Growth inhibition of human HOP92 cells assessed as cell growth at 10 uM incubated for 48 hrs by sulforhodamine B assay relative to control; conditions: HOP-92, 48 h, read-out: Activity; summary of the method: as §1

`CC(C)[C@@]12C[C@@H](NC(=O)CO)[C@@](C)(O1)[C@@H]1CC[C@@H](C)[C@H]1[C@@H]2OC(=O)c1ccc2ccccc2c1` showed a growth at 10 µM [1] of 84.6%, a growth at 10 µM [2] of 79.3% and a growth at 10 µM [3] of 85.3%. For the same compound, the growth at 10 µM [4] was 95.2%, the growth at 10 µM [5] was 93.2% and the growth at 10 µM [6] was 98.8%. The growth at 10 µM [7] was 51.3%, the growth at 10 µM [8] was -18.3% and the GI50 [9] was 15.1 µM. The LC50 [9] was 55 µM, the TGI [9] was 28.8 µM and the GI50 [10] was 13.2 µM. For the same compound, the LC50 [10] was 85.1 µM, the TGI [10] was 33.1 µM and the GI50 [11] was 14.1 µM. It also gave an LC50 [11] of 57.5 µM, a TGI [11] of 28.2 µM and a GI50 [12] of 15.8 µM. For the same compound, the LC50 [12] was 57.5 µM, the TGI [12] was 30.2 µM and the GI50 [13] was 14.1 µM. It also gave an LC50 [13] of 53.7 µM, a TGI [13] of 27.5 µM and a GI50 [14] of 16.2 µM. It also gave an LC50 (concentration causing 50% net cell kill) [14] of 57.5 µM, a TGI [14] of 30.2 µM and a GI50 [15] of 13.2 µM. It also gave an LC50 [15] of 56.2 µM, a TGI [15] of 27.5 µM and a GI50 [16] of 16.6 µM. The LC50 [16] was 58.9 µM, the TGI [16] was 31.6 µM and the GI50 [17] was 17 µM. It also gave an LC50 [17] of 63.1 µM, a TGI [17] of 32.4 µM and a GI50 [18] of 15.5 µM. The LC50 [18] was 55 µM, the TGI [18] was 28.8 µM and the GI50 [19] was 15.8 µM. The LC50 [19] was 56.2 µM, the TGI [19] was 30.2 µM and the GI50 [20] was 13.8 µM. For the same compound, the LC50 [20] was 56.2 µM, the TGI [20] was 28.2 µM and the LC50 [21] was 29.5 µM. It also gave a GI50 ([21]; read-out: GI50) of 1620 nM, a GI50 ([21]; read-out: pGI50 (converted)) of 1620 nM and a TGI [21] of 6.31 µM. The GI50 ([22]; read-out: GI50) was 2230 nM, the GI50 ([22]; read-out: pGI50 (converted)) was 2240 nM and the CC50 [22] was > 100 µM. It also gave a TGI [22] of 8.91 µM, a growth at 10 µM [23] of 90.2% and a growth at 10 µM [24] of 92.6%. It also gave a growth at 10 µM [25] of 110%, a growth at 10 µM [26] of 105% and a growth at 10 µM [27] of 90.8%.

Work on `CC(C)[C@@]12C[C@@H](NC(=O)CO)[C@@](C)(O1)[C@@H]1CC[C@@H](C)[C@H]1[C@@H]2OC(=O)/C=C/c1ccccc1` yielded a growth at 10 µM [1] of 97.2%, a growth at 10 µM [2] of 92.3% and a growth at 10 µM [3] of 95.2%. For the same compound, the growth at 10 µM [4] was 103%, the growth at 10 µM [5] was 112% and the growth at 10 µM [6] was 106%. The growth at 10 µM [7] was 51.5%, the growth at 10 µM [8] was 9% and the GI50 [9] was 35.5 µM. For the same compound, the LC50 [9] was > 50.1 µM, the TGI [9] was > 50.1 µM and the GI50 [10] was 25.1 µM. For the same compound, the LC50 [10] was > 50.1 µM, the TGI [10] was > 50.1 µM and the GI50 [11] was 14.8 µM. For the same compound, the LC50 [11] was > 50.1 µM, the TGI [11] was > 50.1 µM and the GI50 [12] was 15.8 µM. The LC50 [12] was > 50.1 µM, the TGI [12] was > 50.1 µM and the GI50 [13] was 10.7 µM. The LC50 [13] was > 50.1 µM, the TGI [13] was 38 µM and the GI50 [14] was 18.6 µM. The LC50 (concentration causing 50% net cell kill) [14] was > 50.1 µM, the TGI [14] was > 50.1 µM and the GI50 [15] was 9.77 µM. For the same compound, the LC50 [15] was > 50.1 µM, the TGI [15] was 43.7 µM and the GI50 [16] was 16.6 µM. For the same compound, the LC50 [16] was > 50.1 µM, the TGI [16] was > 50.1 µM and the GI50 [17] was 18.2 µM. For the same compound, the LC50 [17] was > 50.1 µM, the TGI [17] was > 50.1 µM and the GI50 [18] was 23.4 µM. The LC50 [18] was > 50.1 µM, the TGI [18] was > 50.1 µM and the GI50 [19] was > 50.1 µM. The LC50 [19] was > 50.1 µM, the TGI [19] was > 50.1 µM and the GI50 [20] was 3.63 µM. For the same compound, the LC50 [20] was > 50.1 µM, the TGI [20] was 24 µM and the LC50 [21] was 29.5 µM. The GI50 ([21]; read-out: GI50) was 162 nM, the GI50 ([21]; read-out: pGI50 (converted)) was 162 nM and the TGI [21] was 2.45 µM. The GI50 ([22]; read-out: GI50) was 832 nM, the GI50 ([22]; read-out: pGI50 (converted)) was 832 nM and the CC50 [22] was > 50.1 µM. The TGI [22] was 3.39 µM, the growth at 10 µM [28] was 88.6% and the growth at 10 µM [23] was 90.8%. It also gave a growth at 10 µM [24] of 108%, a growth at 10 µM [25] of 96.4% and a growth at 10 µM [27] of 108%.

`CC(C)[C@@]12C[C@@H](NC(=O)CF)[C@@](C)(O1)[C@@H]1CC[C@@H](C)[C@H]1[C@@H]2OC(=O)/C=C/c1ccccc1` showed a growth at 10 µM [1] of 87.9%, a growth at 10 µM [2] of 106% and a growth at 10 µM [3] of 106%. The growth at 10 µM [4] was 96.7%, the growth at 10 µM [5] was 110% and the growth at 10 µM [6] was 115%. It also gave a growth at 10 µM [7] of 107%, a growth at 10 µM [8] of 92.6% and a growth at 10 µM [28] of 75.8%. The growth at 10 µM [23] was 84.5%, the growth at 10 µM [24] was 104% and the growth at 10 µM [25] was 103%. The growth at 10 µM [26] was 107% and the growth at 10 µM [27] was 103%.
